For one series, the target named is T1, Oxytocin receptor (Homo sapiens, UniProt P30559).
T1 sequence (P30559 whole entry): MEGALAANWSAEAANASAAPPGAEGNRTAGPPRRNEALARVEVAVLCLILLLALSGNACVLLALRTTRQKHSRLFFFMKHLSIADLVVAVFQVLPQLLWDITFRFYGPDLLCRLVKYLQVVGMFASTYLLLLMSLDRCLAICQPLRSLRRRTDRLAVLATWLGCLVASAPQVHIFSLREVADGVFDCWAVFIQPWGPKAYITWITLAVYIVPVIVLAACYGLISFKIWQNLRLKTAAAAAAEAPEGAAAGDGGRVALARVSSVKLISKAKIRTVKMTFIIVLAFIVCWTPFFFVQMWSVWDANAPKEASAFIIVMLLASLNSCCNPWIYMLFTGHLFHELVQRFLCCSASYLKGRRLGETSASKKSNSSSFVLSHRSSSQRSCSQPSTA
Kind of series: Antagonist activity at human cloned oxytocin receptor by cell based beta lactamase assay. In kind it is functional.

A further series has as its target Vasopressin V2 receptor (Homo sapiens, UniProt P30518). Kind of series: Antagonist activity at human cloned vasopressin V2 receptor by cell based beta lactamase assay. In kind it is functional.
For the next series, the system named is Liver microsomes. Kind of series: Intrinsic clearance in human liver microsomes. In kind it is ADME, Microsome. (Liver microsomes are vesicles of endoplasmic reticulum, rich in cytochrome P450 enzymes.)
In a further series the target is Vasopressin V1a receptor (Homo sapiens, UniProt P37288). Kind of series: Antagonist activity at human cloned vasopressin V1a receptor by cell based beta lactamase assay. In kind it is functional.
Vasopressin V1a receptor, sequence (P37288 whole entry): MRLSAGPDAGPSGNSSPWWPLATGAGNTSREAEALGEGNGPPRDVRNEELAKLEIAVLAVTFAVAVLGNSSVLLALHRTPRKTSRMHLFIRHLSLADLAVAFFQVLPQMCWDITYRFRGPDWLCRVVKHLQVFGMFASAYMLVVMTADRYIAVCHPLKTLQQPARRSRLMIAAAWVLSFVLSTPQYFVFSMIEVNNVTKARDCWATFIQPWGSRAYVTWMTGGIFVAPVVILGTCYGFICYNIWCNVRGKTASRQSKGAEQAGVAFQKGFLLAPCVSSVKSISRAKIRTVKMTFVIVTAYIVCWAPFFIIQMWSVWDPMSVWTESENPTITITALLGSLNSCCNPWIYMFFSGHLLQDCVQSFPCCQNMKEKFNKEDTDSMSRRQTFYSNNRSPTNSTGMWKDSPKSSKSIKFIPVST
Series [1] in a line: Aqueous solubility at pH 7.5. In kind it is physicochemical. The following applies: buffer. The essentials:
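Aqueous solubility was measured on fully crystalline material at pH 7.5.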

A short description of series [2]: Clearance in rat at 2 mg/kg, po. In kind it is ADME, organism-based. Also on record: dose 2 mg/kg, route oral. The following applies: in vivo. The essentials: (§1)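 Pharmacokinetic parameters from oral dosing of a suspension of fully crystalline material, at 2 mg/Kg in rat and 0.2 mg/Kg in dog.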
The nature of series [3]: Half life in rat at 2 mg/kg, po. Format: ADME, organism-based. Also on record: dose 2 mg/kg, route oral. As to conditions: in vivo. The essentials: as §1
The subject of series [4] is Rattus norvegicus. Briefly: Volume of distribution in rat at 2 mg/kg, po. Format: ADME, organism-based. Further details: dose 2 mg/kg, route oral. As to conditions: in vivo. The essentials: as §1
A short description of series [5]: Oral bioavailability in rat at 2 mg/kg. In kind it is ADME, organism-based. The following applies: in vivo. The essentials: (§2)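 Oral bioavailability from oral dosing of a suspension of fully crystalline material, at 2 mg/Kg in rat and 0.2 mg/Kg in dog, calculated by comparison with iv pharmacokinetic data.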
Series [6] in a line: Clearance in dog at 0.2 mg/kg, po. In kind it is ADME, organism-based, Canis lupus familiaris. The following applies: in vivo. Also on record: dose 0.2 mg/kg, route oral. The essentials: as §1
Series [7] can be described thus: Half life in dog at 0.2 mg/kg, po. Format: ADME, organism-based, Canis lupus familiaris. Also on record: dose 0.2 mg/kg, route oral. The following applies: in vivo. The essentials: as §1
For a further series, the system named is Canis familiaris. Kind of series: Volume of distribution in dog at 0.2 mg/kg, po. As to conditions: in vivo. Format: ADME, organism-based, Canis lupus familiaris. Further details: dose 0.2 mg/kg, route oral. The essentials:
as §1

Series [8] is described as follows: Oral bioavailability in dog at 0.2 mg/kg, po. Format: ADME, organism-based, Canis lupus familiaris. The following applies: in vivo. The essentials: as §2
The target in another series is Substance-P receptor (Homo sapiens, UniProt P25103). Kind of series: Binding affinity to NK1 receptor.
Substance-P receptor, sequence (P25103 whole entry): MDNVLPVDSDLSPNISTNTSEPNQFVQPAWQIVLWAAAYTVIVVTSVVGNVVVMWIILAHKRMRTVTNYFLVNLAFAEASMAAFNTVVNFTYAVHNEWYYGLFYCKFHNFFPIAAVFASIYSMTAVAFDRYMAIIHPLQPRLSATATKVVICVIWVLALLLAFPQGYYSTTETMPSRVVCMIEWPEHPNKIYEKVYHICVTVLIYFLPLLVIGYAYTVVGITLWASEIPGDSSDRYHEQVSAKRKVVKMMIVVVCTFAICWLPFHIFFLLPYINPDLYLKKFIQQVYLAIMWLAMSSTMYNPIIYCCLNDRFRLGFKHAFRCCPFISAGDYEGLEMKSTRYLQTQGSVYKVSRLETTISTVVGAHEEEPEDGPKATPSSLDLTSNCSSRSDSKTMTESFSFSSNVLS
Series [9] addresses Kappa-type opioid receptor (Homo sapiens, UniProt P41145). Kind of series: Binding affinity to kappa opioid receptor.
Series [10] concerns the target Growth hormone secretagogue receptor type 1 (Homo sapiens, UniProt Q92847). Kind of series: Binding affinity to ghrelin receptor.
Series [11] has as its system Rattus norvegicus. Kind of series: Volume of distribution in rat at 0.5 mg/kg, po. The following applies: in vivo. Format: ADME, organism-based. Also on record: dose 0.5 mg/kg, route oral.

Molecules are shown by their SMILES. Values after ≈ are worked out from the molar mass of the structure shown. A value given as a limit tells only on which side of the number the result lay.

Vasopressin V2 receptor, sequence (P30518 whole entry): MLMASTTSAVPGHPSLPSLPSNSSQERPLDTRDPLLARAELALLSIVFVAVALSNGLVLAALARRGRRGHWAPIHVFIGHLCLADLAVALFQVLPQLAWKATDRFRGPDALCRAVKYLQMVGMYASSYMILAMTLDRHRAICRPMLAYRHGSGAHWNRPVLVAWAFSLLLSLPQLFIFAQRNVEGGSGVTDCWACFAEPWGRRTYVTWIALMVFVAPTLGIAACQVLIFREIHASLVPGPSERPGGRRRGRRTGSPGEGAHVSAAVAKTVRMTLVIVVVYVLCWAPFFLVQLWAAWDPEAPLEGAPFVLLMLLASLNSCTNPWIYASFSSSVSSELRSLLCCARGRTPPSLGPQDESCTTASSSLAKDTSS
Kappa-type opioid receptor, sequence (P41145 whole entry): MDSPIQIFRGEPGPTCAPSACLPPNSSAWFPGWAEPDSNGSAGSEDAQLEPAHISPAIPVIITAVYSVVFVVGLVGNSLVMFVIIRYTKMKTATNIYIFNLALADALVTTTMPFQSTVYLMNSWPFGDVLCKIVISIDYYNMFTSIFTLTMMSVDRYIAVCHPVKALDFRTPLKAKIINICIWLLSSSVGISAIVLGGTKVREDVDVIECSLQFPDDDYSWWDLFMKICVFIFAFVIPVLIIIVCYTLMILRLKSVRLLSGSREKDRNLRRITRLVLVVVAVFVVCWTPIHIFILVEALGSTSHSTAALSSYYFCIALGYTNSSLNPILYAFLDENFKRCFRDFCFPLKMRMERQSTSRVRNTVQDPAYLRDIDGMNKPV
Growth hormone secretagogue receptor type 1, sequence (Q92847 whole entry): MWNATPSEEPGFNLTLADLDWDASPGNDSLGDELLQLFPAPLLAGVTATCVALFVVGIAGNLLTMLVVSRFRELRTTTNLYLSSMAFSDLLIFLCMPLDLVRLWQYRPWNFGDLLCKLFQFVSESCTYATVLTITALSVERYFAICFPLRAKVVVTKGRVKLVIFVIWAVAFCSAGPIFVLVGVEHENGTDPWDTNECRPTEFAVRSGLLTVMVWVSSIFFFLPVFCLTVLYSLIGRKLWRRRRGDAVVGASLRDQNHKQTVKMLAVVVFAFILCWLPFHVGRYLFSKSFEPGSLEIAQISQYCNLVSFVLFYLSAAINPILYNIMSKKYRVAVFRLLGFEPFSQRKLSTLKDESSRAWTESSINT

Take `COc1ccc(-n2c(C)nnc2N2CCC(Oc3cccc(F)c3C)CC2)cn1`: the figures for the Ki on Oxytocin receptor and at Vasopressin V2 receptor were 2.6 nM and over 10000 nM, respectively. Further, the clearance with Liver microsomes worked out at 24 µL/min/mg.
Take `COCc1nnc(N2CC[C@@H](Oc3ccccc3C)C2)n1-c1ccc(OC)nc1`: the Ki – broadly, the equilibrium dissociation constant of an inhibitor or competing ligand from its target – at Oxytocin receptor was 28.5 nM; on Vasopressin V1a receptor, 255 nM; on Vasopressin V2 receptor it was over 10000 nM.
For the compound `COCc1nnc(N2CC(Oc3ccc(F)cc3Cl)C2)n1-c1ccc(OC)nc1`, the inhibition constant (Ki) at Oxytocin receptor is 9.5 nM; on Vasopressin V1a receptor, 1120 nM; at Vasopressin V2 receptor it was over 10000 nM; at Substance-P receptor, 6500 nM; in series [9] it was 3000 nM; in [10], 4400 nM. The compound also gave a clearance with Liver microsomes of 10 µL/min/mg. Besides, the concentration in solution in series [1] (solubility) came to 59 µg/mL (≈ 141 µM). The apparent clearance CL/F (in general, the apparent clearance, not corrected for the fraction that reaches the circulation) in series [2] stood at 36 mL/min/kg; in series [6] it was 8 mL/min/kg. The values for the half-life in series [3] and in [7] were 0.9 h and 1.9 h, respectively. Also, the figures for the Vd with Rattus norvegicus [4] and in the series with Canis familiaris were 2.5 L/kg and 1.3 L/kg, respectively. The results for the bioavailability in [5] and in series [8] were 62% and 81%, respectively.
For `COc1ccc(-n2c(C)nnc2N2CC[C@@H](Oc3ccccc3)C2)cn1`, the values for the inhibition constant Ki at Oxytocin receptor, at Vasopressin V1a receptor and on Vasopressin V2 receptor were 170 nM, 1840 nM and over 10000 nM, respectively.
For `COc1ccc(-n2c(C)nnc2N2CC(Oc3ccc(F)cc3C)C2)cn1`, in that order: 17.5 nM, 608 nM and over 10000 nM.
Consider `COc1ccc(-n2c(C)nnc2N2CC(Oc3ccccc3Cl)C2)cn1`, for which the inhibition constant Ki at Oxytocin receptor is 55.1 nM; on Vasopressin V1a receptor, 1940 nM; at Vasopressin V2 receptor it was over 10000 nM.
Consider `COCc1nnc(N2CC[C@H](Oc3ccccc3C)C2)n1-c1ccc(OC)nc1`, for which the values for the inhibitory constant (Ki) on Oxytocin receptor, at Vasopressin V1a receptor and at Vasopressin V2 receptor were 207 nM, 522 nM and over 10000 nM, respectively.
As to `COCc1nnc(N2CC(Oc3ccccc3Cl)C2)n1-c1ccc(OC)nc1`, the inhibition constant Ki on Oxytocin receptor is 32.5 nM; at Vasopressin V1a receptor, 1340 nM; on Vasopressin V2 receptor, over 10000 nM. In the series with Liver microsomes, this compound registered a clearance of 21 µL/min/mg.
On to `COc1ccc(-n2c(C)nnc2N2CC[C@@H](Oc3ccccc3C)C2)cn1`, for which the inhibitory constant (Ki) at Oxytocin receptor is 35.9 nM; at Vasopressin V1a receptor, 734 nM; at Vasopressin V2 receptor it was over 10000 nM. The compound further came in with a clearance with Liver microsomes of 32 µL/min/mg.
For the compound `COc1ccc(-n2c(C)nnc2N2CCC(Oc3ccc(F)cc3C)CC2)cn1`, the Ki on Vasopressin V1a receptor was 111 nM; on Vasopressin V2 receptor, over 10000 nM. The same compound registered a clearance in the series with Liver microsomes of 23 µL/min/mg.
On to `COc1ccc(-n2c(C)nnc2N2CC(Oc3cc(F)ccc3C)C2)cn1`, for which the inhibitory constant (Ki) on Oxytocin receptor came to 40 nM; on Vasopressin V1a receptor it was 1680 nM; on Vasopressin V2 receptor, 2770 nM.
Regarding `COc1ccc(-n2c(C)nnc2N2CC(Oc3ccc(F)cc3Cl)C2)cn1`, the Ki at Oxytocin receptor is 28.4 nM; on Vasopressin V1a receptor it was 2430 nM; at Vasopressin V2 receptor, over 10000 nM. For the same compound, the clearance in the series with Liver microsomes turned out to be 22 µL/min/mg.
On to `COc1ccc(-n2c(C)nnc2-c2cnc(-c3ccc(F)cc3C)cn2)cn1`, for which the Ki at Vasopressin V2 receptor is over 10000 nM. This compound showed a Vd in the series with Rattus norvegicus [11] of 4.4 L/kg.
`COc1ccc(-n2c(C)nnc2N2CC[C@@H](Oc3ccc(F)cc3C)C2)cn1`: the inhibitory constant (Ki) on Oxytocin receptor was 31.8 nM; on Vasopressin V1a receptor, 941 nM; on Vasopressin V2 receptor, over 10000 nM. Besides, the clearance in the series on Liver microsomes was determined as 95 µL/min/mg.
As to `COCc1nnc(N2CC[C@@H](Oc3cc(F)cc(F)c3C)C2)n1-c1ccc(OC)nc1`, the Ki was 5.8 nM on Oxytocin receptor, 1000 nM at Vasopressin V1a receptor and over 10000 nM at Vasopressin V2 receptor. The clearance with Liver microsomes was 107 µL/min/mg.
For the compound `COCc1nnc(N2CCC(Oc3ccccc3C)CC2)n1-c1ccc(OC)nc1`, the inhibition constant Ki is 2.2 nM at Oxytocin receptor, 24.4 nM at Vasopressin V1a receptor and over 10000 nM on Vasopressin V2 receptor.
With `COCc1nnc(N2CC(Oc3ccc(F)cc3C)C2)n1-c1ccc(OC)nc1`, the results for the inhibition constant (Ki) at Oxytocin receptor, on Vasopressin V1a receptor and at Vasopressin V2 receptor were 18.4 nM, 719 nM and 1190 nM, respectively.
Take `COc1ccc(-n2c(C)nnc2N2CCC(Oc3ccccc3)CC2)cn1`: the Ki at Oxytocin receptor is 114 nM; at Vasopressin V1a receptor, 127 nM; on Vasopressin V2 receptor it was over 10000 nM.
As for `COc1ccc(-n2c(C)nnc2N2CCC(Oc3ccccc3C)CC2)cn1`, the Ki is 5.4 nM at Oxytocin receptor, 21.6 nM on Vasopressin V1a receptor and over 10000 nM on Vasopressin V2 receptor.
For `COc1ccc(-n2c(C)nnc2N2CCC(Oc3cc(F)cc(F)c3C)CC2)cn1`, the results for the Ki on Oxytocin receptor, at Vasopressin V1a receptor and on Vasopressin V2 receptor were 0.4 nM, 175 nM and over 10000 nM, respectively.
For `COCc1nnc(N2CC[C@@H](Oc3ccc(F)cc3C)C2)n1-c1ccc(OC)nc1`, the values for the inhibition constant Ki at Oxytocin receptor, on Vasopressin V1a receptor and on Vasopressin V2 receptor were 17.9 nM, 586 nM and over 10000 nM, respectively. Also, in the series with Liver microsomes, the clearance was over 440 µL/min/mg.
As for `COc1ccc(-n2c(C)nnc2N2CC(Oc3ccccc3)C2)cn1`, the Ki is 304 nM at Oxytocin receptor, over 10000 nM at Vasopressin V1a receptor and over 10000 nM on Vasopressin V2 receptor. Also, the clearance in the series on Liver microsomes was under 7 µL/min/mg.

Values taken from ChEMBL document CHEMBL1153191, “Triazole oxytocin antagonists: Identification of an aryloxyazetidine replacement for a biaryl substituent” (Bioorg Med Chem Lett, 2010).
